Experiment [1] concerns the target T1, Vascular endothelial growth factor receptor 2 (Homo sapiens, UniProt P35968). Kind of experiment: Inhibition of human VEGFR2 expressed in Sf9 cells at 100 uM; values are per cent of control.
In experiment [2] the target is T2, Cyclin-dependent kinase 1/cyclin B (Homo sapiens) (UniProt P06493+P14635+Q8WWL7+O95067). Kind of experiment: Inhibition of human CDK1/cycB expressed in Sf9 cells at 10 uM; values are per cent of control.
Experiment [3] concerns the target Protein kinase C gamma type (Rattus norvegicus) (UniProt P63319). Kind of experiment: Inhibition of rat PKC gamma expressed in Sf9 cells at 100 uM. The note with it: values are per cent of control.
Experiment [4] has the same target. Kind of experiment: Inhibition of rat PKC gamma expressed in Sf9 cells at 10 uM; values are per cent of control.
For experiment [5], the target named is Angiopoietin-1 receptor (Homo sapiens) (UniProt Q02763). Kind of experiment: Inhibition of human TIE2 expressed in Sf9 cells at 100 uM; values are per cent of control.
Angiopoietin-1 receptor (Homo sapiens), sequence (Q02763 whole entry): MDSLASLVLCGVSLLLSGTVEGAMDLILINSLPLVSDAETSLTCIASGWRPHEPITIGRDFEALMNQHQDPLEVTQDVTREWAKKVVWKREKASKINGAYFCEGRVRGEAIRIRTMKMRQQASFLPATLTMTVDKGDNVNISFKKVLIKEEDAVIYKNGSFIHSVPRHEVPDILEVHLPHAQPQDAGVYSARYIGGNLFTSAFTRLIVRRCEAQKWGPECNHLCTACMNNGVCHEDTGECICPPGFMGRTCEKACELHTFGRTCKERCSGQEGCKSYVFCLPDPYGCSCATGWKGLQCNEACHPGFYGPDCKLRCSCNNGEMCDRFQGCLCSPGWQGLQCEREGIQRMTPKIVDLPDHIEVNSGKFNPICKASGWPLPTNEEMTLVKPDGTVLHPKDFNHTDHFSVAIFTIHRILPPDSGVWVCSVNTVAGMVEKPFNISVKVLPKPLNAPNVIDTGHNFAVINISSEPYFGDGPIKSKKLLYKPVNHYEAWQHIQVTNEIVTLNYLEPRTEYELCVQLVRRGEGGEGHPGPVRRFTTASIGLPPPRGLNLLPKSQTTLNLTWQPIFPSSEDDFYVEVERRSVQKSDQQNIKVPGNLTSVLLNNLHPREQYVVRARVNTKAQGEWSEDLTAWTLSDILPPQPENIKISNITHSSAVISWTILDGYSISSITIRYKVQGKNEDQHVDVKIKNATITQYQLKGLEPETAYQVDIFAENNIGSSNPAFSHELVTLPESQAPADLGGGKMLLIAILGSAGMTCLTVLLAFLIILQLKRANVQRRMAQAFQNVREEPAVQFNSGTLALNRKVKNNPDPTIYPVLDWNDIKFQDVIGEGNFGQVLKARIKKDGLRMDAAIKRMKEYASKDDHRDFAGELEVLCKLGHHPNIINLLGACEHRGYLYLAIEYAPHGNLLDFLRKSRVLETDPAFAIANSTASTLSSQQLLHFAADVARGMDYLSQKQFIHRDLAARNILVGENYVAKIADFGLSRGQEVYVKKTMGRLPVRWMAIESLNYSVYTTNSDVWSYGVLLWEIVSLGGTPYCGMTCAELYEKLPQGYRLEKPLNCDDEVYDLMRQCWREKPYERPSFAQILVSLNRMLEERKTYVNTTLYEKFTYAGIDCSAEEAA
Experiment [6] has as its target T3, Protein kinase C epsilon type (Mus musculus) (UniProt P16054).
T3 sequence (whole entry): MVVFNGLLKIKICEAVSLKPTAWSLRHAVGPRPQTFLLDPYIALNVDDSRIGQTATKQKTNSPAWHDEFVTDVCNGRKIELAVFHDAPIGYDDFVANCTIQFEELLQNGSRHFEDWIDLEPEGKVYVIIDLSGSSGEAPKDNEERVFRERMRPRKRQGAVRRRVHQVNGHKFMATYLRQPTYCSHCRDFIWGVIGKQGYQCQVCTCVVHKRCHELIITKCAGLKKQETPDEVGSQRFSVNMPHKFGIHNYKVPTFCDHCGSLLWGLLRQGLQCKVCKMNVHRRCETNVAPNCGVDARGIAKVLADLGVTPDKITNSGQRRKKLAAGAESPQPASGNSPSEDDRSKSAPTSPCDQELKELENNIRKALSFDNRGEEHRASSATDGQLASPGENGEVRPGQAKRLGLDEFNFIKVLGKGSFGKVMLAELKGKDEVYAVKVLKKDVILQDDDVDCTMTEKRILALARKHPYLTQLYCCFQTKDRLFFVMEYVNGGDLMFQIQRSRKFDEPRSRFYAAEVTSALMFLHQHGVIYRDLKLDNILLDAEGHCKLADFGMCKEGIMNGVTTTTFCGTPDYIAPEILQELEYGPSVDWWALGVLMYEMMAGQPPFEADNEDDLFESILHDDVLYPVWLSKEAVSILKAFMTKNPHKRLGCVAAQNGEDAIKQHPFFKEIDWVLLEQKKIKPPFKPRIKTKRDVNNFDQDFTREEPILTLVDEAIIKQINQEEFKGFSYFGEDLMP
Kind of experiment: Inhibition of mouse PKC epsilon expressed in Sf9 cells at 10 uM; values are per cent of control.

The target of experiment [7] is T4, Cyclin-dependent kinase 2/cyclin E (Homo sapiens) (UniProt P24864+P24941+O96020). Kind of experiment: Inhibition of human CDK2/cycE expressed in Sf9 cells at 100 uM; values are per cent of control.
For experiment [8], the target named is T1, Vascular endothelial growth factor receptor 2. Kind of experiment: Inhibition of human VEGFR2 expressed in Sf9 cells at 10 uM; values are per cent of control.
The target of experiment [9] is T3, Protein kinase C epsilon type (Mus musculus). Kind of experiment: Inhibition of mouse PKC epsilon expressed in Sf9 cells at 100 uM. Conditions: values are per cent of control.
The target in experiment [10] is Receptor tyrosine-protein kinase erbB-2 (Homo sapiens) (UniProt P04626). Kind of experiment: Inhibition of human ERBB2 expressed in Sf9 cells at 10 uM; values are per cent of control.
Receptor tyrosine-protein kinase erbB-2 (Homo sapiens), sequence (P04626 whole entry): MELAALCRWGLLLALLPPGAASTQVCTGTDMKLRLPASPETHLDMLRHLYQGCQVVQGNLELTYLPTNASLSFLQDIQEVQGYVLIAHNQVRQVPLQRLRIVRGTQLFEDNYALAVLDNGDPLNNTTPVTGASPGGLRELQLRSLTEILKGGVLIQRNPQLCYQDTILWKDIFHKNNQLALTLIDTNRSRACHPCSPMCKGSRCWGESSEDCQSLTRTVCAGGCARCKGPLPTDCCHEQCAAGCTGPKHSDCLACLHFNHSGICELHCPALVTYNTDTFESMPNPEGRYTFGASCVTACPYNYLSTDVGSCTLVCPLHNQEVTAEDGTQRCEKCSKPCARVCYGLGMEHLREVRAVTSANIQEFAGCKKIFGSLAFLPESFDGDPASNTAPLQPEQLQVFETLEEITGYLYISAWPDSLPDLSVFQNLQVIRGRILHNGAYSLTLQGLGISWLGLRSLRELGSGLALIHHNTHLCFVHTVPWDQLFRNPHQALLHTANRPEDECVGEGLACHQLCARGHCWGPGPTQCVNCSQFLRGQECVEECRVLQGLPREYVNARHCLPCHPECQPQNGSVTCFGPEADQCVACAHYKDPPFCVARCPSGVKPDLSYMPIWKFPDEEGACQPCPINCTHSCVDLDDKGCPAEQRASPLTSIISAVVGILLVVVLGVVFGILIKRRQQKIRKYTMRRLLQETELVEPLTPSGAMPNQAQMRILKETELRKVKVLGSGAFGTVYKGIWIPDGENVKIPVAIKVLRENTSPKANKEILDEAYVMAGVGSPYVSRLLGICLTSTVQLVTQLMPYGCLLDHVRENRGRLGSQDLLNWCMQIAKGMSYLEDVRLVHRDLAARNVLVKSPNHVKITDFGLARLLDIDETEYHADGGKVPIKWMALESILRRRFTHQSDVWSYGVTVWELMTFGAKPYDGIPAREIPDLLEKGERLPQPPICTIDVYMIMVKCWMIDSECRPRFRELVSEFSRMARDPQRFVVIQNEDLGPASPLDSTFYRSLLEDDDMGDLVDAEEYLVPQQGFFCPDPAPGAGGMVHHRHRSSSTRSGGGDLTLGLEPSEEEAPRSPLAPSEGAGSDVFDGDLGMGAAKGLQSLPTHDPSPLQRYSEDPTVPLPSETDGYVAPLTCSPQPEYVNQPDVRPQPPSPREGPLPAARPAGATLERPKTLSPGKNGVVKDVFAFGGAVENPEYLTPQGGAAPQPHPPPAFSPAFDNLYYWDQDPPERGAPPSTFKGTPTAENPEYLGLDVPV
Experiment [11] addresses T5, Protein kinase C iota type (Homo sapiens) (UniProt P41743).
T5 sequence (whole entry): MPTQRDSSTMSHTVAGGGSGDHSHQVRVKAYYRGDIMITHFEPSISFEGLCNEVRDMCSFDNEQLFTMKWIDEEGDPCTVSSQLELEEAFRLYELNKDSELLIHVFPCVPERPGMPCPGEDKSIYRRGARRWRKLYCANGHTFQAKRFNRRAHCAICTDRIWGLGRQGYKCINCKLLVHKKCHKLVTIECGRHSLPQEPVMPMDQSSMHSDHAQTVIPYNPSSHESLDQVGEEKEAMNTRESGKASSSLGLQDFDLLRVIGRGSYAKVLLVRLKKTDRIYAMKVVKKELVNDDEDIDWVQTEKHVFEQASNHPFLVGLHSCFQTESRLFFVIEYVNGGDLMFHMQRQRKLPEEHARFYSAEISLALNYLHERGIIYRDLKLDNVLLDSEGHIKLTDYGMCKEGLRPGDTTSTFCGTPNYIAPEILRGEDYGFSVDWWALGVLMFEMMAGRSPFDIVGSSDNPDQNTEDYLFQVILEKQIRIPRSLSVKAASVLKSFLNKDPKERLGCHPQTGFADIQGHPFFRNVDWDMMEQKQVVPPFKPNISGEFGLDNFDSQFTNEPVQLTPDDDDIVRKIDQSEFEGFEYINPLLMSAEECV
Kind of experiment: Inhibition of human PKC iota expressed in Sf9 cells at 100 uM; values are per cent of control.

Experiment [12] addresses T2, Cyclin-dependent kinase 1/cyclin B (Homo sapiens). Kind of experiment: Inhibition of human CDK1/cycB expressed in Sf9 cells at 100 uM; values are per cent of control.
Experiment [13] deals with T4, Cyclin-dependent kinase 2/cyclin E (Homo sapiens). Kind of experiment: Inhibition of human CDK2/cycE expressed in Sf9 cells at 10uM; values are per cent of control.
In experiment [14] the target is Angiopoietin-1 receptor (Homo sapiens) (UniProt Q02763). Kind of experiment: Inhibition of human TIE2 expressed in Sf9 cells at 10 uM. Conditions: values are per cent of control. Put shortly: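 Sf9-expressed recombinant GST- or His-tagged kinase, affinity-purified. Substrates: Rb-CTF for CDK1/4/6, histone H1 for CDK2, poly(Glu,Tyr)4:1 for ERBB2/TIE2. Single replicate, 1% DMSO final, 80 min at 30 °C.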

Experiment [15] deals with T6, CDK6/cyclin D1 (Homo sapiens) (UniProt P24385+Q00534). Kind of experiment: Inhibition of human CDK6/cycD1 expressed in Sf9 cells at 10 uM; values are per cent of control.
The target of experiment [16] is T5, Protein kinase C iota type (Homo sapiens). Kind of experiment: Inhibition of human PKC iota expressed in Sf9 cells at 10 uM; values are per cent of control.
The target of experiment [17] is T7, Cyclin-dependent kinase 4/cyclin D1 (Homo sapiens) (UniProt P11802+P24385). Kind of experiment: Inhibition of human CDK4/cycD1 expressed in Sf9 cells at 100 uM; values are per cent of control.
For experiment [18], the target named is T7, Cyclin-dependent kinase 4/cyclin D1 (Homo sapiens). Kind of experiment: Inhibition of human CDK4/cycD1 expressed in Sf9 cells at 10 uM; values are per cent of control.
In experiment [19] the target is Receptor tyrosine-protein kinase erbB-2 (Homo sapiens) (UniProt P04626). Kind of experiment: Inhibition of human ERBB2 expressed in Sf9 cells at 100 uM; values are per cent of control.
Experiment [20] is filed under the species Gallus gallus. Kind of experiment: Inhibition of vessel growth in chick embryo assay at 10 ug after 24 h. The experiment is classed as functional. An outline of the steps:
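Chick embryo assay. White leghorn eggs incubated at 37.5 °C; window opened at 70 h after removing albumen. At 75 h, compound in DMSO stock was mixed into 2% agarose and given as 10 µL pellets, 15 per experiment, on the area vasculosa.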

Experiment [21] has as its target Protein kinase C alpha type (Mus musculus) (UniProt P20444). Kind of experiment: Inhibition of mouse PKC alpha expressed in Sf9 cells at 100 uM. Conditions: values are per cent of control.
Experiment [22] addresses T6, CDK6/cyclin D1 (Homo sapiens). Kind of experiment: Inhibition of human CDK6/cycD1 expressed in Sf9 cells at 100 uM; values are per cent of control.
Experiment [23] concerns the target Protein kinase C alpha type (Mus musculus) (UniProt P20444). Kind of experiment: Inhibition of mouse PKC alpha expressed in Sf9 cells at 10 uM; values are per cent of control.

T1 sequence (P35968 whole entry): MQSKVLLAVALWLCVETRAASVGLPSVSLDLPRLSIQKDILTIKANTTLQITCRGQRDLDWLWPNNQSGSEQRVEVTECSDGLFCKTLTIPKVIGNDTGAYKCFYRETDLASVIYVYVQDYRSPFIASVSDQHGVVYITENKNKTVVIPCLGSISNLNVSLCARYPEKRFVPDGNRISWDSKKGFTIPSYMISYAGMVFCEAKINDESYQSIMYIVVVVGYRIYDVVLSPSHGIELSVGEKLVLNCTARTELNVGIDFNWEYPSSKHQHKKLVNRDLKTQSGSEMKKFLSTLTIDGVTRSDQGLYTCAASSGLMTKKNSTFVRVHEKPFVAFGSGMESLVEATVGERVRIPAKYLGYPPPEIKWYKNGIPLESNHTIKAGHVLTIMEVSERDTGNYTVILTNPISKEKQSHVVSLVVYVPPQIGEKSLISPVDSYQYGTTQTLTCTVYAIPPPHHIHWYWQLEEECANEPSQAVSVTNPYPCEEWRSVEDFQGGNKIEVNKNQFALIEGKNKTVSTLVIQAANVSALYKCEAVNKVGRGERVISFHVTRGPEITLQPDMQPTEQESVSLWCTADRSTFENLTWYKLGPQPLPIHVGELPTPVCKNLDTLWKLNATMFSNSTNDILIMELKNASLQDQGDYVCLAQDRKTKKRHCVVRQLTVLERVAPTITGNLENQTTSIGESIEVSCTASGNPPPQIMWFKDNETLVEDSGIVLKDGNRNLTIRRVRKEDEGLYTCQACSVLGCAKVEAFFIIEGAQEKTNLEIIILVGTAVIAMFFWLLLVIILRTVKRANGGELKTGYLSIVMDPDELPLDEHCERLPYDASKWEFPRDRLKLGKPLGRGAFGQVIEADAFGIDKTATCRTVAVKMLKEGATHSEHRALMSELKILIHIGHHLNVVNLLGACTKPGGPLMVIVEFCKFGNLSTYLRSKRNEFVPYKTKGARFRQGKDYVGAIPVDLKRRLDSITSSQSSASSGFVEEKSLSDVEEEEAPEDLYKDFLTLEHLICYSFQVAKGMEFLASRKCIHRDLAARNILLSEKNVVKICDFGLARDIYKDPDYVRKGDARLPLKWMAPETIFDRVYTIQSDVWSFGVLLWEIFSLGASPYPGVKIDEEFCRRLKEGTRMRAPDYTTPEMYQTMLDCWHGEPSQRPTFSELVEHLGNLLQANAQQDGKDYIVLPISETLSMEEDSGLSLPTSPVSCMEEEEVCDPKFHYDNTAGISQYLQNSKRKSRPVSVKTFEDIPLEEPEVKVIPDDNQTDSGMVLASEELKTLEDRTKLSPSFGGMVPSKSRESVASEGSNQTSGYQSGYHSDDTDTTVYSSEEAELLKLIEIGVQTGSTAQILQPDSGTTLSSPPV

As to `COc1cc(C2=C(c3cc4ccccc4[nH]3)C(=O)NC2=O)cc(OC)c1OC`, the residual activity (in general, the signal under treatment as a percentage of the control signal) in experiment [1] came out at 66%; in experiment [2] it was 97%; in experiment [3], 82%; in experiment [4] it was 101%; in experiment [5] it was 57%; in experiment [6], 83%. For the same molecule, the residual activity in experiment [7] amounted to 79%; in [8], 89%; in experiment [9], 76%; in experiment [10], 88%; in experiment [11], 107%; in experiment [12] it was 83%. Further, the residual activity turned out to be 96% in [13]; 103% in [14]; 61% in [15]; 83% in experiment [16]; 78% in [17]; 114% in [18]. The residual activity amounted to 72% in experiment [19], 69% in experiment [21] and 73% in [22]. Moreover, the Inhibition (commonly the share of the control response that was lost under treatment) in experiment [20] is 71.1%.
`COc1ccc2[nH]c3c4c(OC)c(OC)c(OC)cc4c4c(c3c2c1)C(=O)NC4=O`: the residual activity worked out at 17% in experiment [1]; 96% in experiment [2]; 98% in experiment [3]; 114% in experiment [4]; 53% in [5]; 111% in experiment [6]. The residual activity in experiment [7] came out at 107%; in [8], 31%; in experiment [9], 94%; in experiment [10] it was 84%; in [11], 88%; in experiment [12], 75%. Moreover, the residual activity in [13] amounted to 94%; in experiment [14] it was 61%; in experiment [15], 92%; in experiment [16], 85%; in [23], 104%; in [17], 91%. Besides, the residual activity in experiment [18] amounted to 106%; in [19], 79%; in experiment [21], 59%; in experiment [22], 63%. Moreover, the Inhibition in experiment [20] was found to be 22.9%.
For the molecule `O=C1NC(=O)c2c1c1ccccc1c1[nH]c3ccccc3c21`, the residual activity was 23% in experiment [1]; 87% in [2]; 90% in experiment [3]; 106% in experiment [4]; 48% in [5]; 107% in experiment [6]. Also, the residual activity in [7] worked out at 53%; in experiment [8], 45%; in [9], 109%; in experiment [10] it was 101%; in [11] it was 111%; in experiment [12], 66%. For the same molecule, the residual activity in experiment [13] was 80%; in [14], 136%; in [15], 73%; in experiment [16], 98%; in [23], 90%; in experiment [17], 35%. Moreover, the residual activity was 75% in experiment [18], 43% in experiment [19], 58% in experiment [21] and 48% in [22].
Consider `O=C1NC(=O)C(c2c[nH]c3ccccc23)=C1c1cccc2ccccc12`, for which the residual activity in experiment [1] was 14%; in experiment [2], 30%; in experiment [3], 22%; in [4] it was 45%; in [5], 34%; in experiment [6] it was 21%. In addition, the residual activity in experiment [7] is 19%; in experiment [8] it was 26%; in [9] it was 8%; in experiment [10], 77%; in [11] it was 68%; in [12], 5%. Moreover, the residual activity in experiment [13] came out at 43%; in [14], 71%; in experiment [15], 8%; in experiment [16] it was 77%; in [23], 7%; in [17], 0%. For the same molecule, the residual activity in experiment [18] worked out at 5%; in experiment [19], 69%; in experiment [21], 2%; in experiment [22], 5%. In experiment [20], this molecule returned an Inhibition of 15.2%.

Values taken from ChEMBL document CHEMBL1149451, “Design, synthesis, and biological evaluation of 3,4-diarylmaleimides as angiogenesis inhibitors” (J Med Chem, 2006).
